Experimental data of several laboratories.
Each line is one published result; the experiments were not run side by side.
Target: Tyrosine-protein kinase ZAP-70 (ZAP70, Homo sapiens, UniProt P43403)
Residues used in one study (P43403 1-619): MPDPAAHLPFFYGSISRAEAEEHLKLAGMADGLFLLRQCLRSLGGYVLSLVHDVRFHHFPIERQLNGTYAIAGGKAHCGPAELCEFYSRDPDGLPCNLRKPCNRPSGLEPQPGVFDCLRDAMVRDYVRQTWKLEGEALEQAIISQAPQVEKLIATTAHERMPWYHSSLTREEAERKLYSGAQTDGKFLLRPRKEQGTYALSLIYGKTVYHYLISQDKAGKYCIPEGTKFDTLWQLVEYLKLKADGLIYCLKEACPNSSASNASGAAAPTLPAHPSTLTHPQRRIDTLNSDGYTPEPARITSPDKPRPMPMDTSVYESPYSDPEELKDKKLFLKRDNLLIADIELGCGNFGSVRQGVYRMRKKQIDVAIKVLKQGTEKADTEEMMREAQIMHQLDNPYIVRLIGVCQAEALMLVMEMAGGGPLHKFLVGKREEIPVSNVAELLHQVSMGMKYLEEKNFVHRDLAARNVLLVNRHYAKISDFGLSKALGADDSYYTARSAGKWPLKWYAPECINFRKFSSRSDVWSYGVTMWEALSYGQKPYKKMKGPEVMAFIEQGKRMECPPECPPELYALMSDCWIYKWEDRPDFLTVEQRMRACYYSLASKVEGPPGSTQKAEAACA

Cc1ncc(C)n2nc(/C=C/c3nc(N4CCCC4)cc(N4CCOCC4)n3)nc12 — inhibition (enzyme activity, inhibitor; 10 µM): -6%
COc1cc(Nc2ncc(F)c(Nc3ccc4c(n3)NC(=O)C(C)(C)O4)n2)cc(OC)c1OC — inhibition (binding; 10 µM): 100%
Cn1cc(-c2cccc(N3CCc4c(sc5c4CC(C)(C)C5)C3=O)c2CO)cc(Nc2ccncn2)c1=O — inhibition (enzyme activity, inhibitor; 1 µM): 3%
Cc1nn(C)cc1-c1nc2c(N3CCN(Cc4ccc(Cl)cc4)CC3)c(Cl)cnc2[nH]1 — remaining binding (binding, competition with immobilised ligand; 1 µM): 100%
C#Cc1n[nH]c2c(-c3cn(C(C)c4ccccn4)c(=O)[nH]c3=O)cc(F)cc12 (stereo not drawn) — inhibition (enzyme activity, inhibitor; 1 µM): 16.2%
c1ccc(C(NCCNC(c2ccccc2)c2ccccc2)c2ccccc2)cc1 — inhibition (enzyme activity, inhibitor; 10 µM): 3%
N#CC1(c2ccccn2)CCN(Cc2cc(C(=O)O)c(=O)n3ccccc23)CC1 — remaining binding (cell-free assay, competition with immobilised ligand; 1 µM): 100%
C[C@H](C(=O)N[C@H]1COc2ccccc2[C@@H]1S(C)(=O)=O)c1ccc(F)cc1 — inhibition (enzyme activity, inhibitor; 10 µM): 5%
COc1ncccc1-c1cnn2ccc(N3CCN(C(=O)OC(C)C)CC3)nc12 — remaining binding (binding, competition with immobilised ligand; 1 µM): 88%
Cn1cc(-c2cc(F)cc(N3CCn4c(cc5c4CCCC5)C3=O)c2CO)cc(Nc2ccc(N3CCN(C4COC4)CC3)cn2)c1=O — inhibition (enzyme activity, inhibitor; 0.1 µM): 16%
O=C(Nc1cccnn1)N1CCN([C@@H]2CCOc3cc(C(F)(F)F)ccc32)CC1 — inhibition (enzyme activity, inhibitor; 20 µM): 1%
O=c1[nH]c2ccccc2n1C1CCN(Cc2ccc(-c3[nH]c4cc5ncnc5cc4nc3-c3ccccc3)cc2)CC1 — remaining signal (cell-free assay; 0.5 µM): 97.3%
Nc1ncc(-c2nc(N3CCOCC3)nc(N3CCOCC3)n2)c(C(F)F)n1 — remaining binding (binding, competition with immobilised ligand; 10 µM): 94%
CC(C)(C)c1cc(C=C(C#N)C#N)cc(Br)c1O — remaining activity (enzyme activity, inhibitor; 0.5 µM): 91.6%
Cn1cncc1[C@@](O)(COc1ccc(C#N)cc1-c1ccc(OC(F)(F)F)cc1)c1ccc(C#N)cc1 — remaining binding (cell-free assay, competition with immobilised ligand; 1 µM): 100%
